This is an account of results in ChEMBL document CHEMBL1687848, “In vitro effect of qnrA1, qnrB1, and qnrS1 genes on fluoroquinolone activity against isogenic Escherichia coli isolates with mutations in gyrA and parC” (2011).

In brackets after ≈: the same amount, converted by molar mass.

What all share (format): functional
The test system of assay [1] is Escherichia coli. Briefly: Ratio of mutant prevention concentration to MIC for qnrS gene expressing Escherichia coli ATCC 25922 harboring GyrA S83L mutant and pBK-QnrS1. The method, boiled down:
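MIC: broth microdilution per CLSI, in duplicate. The ratio is MPC over MIC. Strains are E. coli ATCC 25922 or its GyrA Ser83Leu gene-replacement mutant, with qnr genes on pBK-CMV introduced by electroporation.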

Assay [2] relates to Escherichia coli. In words: Antibacterial activity against Escherichia coli ATCC 25922 harboring GyrA S83L mutant assessed as mutant prevention concentration.
Assay [3] has as its system Escherichia coli. In words: Antibacterial activity against qnrS gene expressing Escherichia coli ATCC 25922 harboring ParC S80R mutant, ParC S80R mutant and pBK-QnrS1 by broth microdilution method. (In general: In broth dilution the organism is exposed to a series of concentrations in liquid medium.)
In assay [4] the test system is Escherichia coli. In words: Antibacterial activity against Escherichia coli ATCC 25922 expressing qnrS gene and pBK-QnrS1 assessed as earliest time required to resistant colonies visible one step below mutant prevention concentration.
Assay [5] concerns Escherichia coli. Briefly: Antibacterial activity against Escherichia coli ATCC 25922 harboring ParC S80R mutant by broth microdilution method.
In assay [6] the test system is Escherichia coli. In words: Antibacterial activity against Escherichia coli ATCC 25922 harboring GyrA S83L mutant and ParC S80R mutant by broth microdilution method.
Assay [7] has as its system Escherichia coli. In words: Antibacterial activity against Escherichia coli ATCC 25922 expressing qnrA gene and pBK-QnrA1 by broth microdilution method.
For assay [8], the system named is Escherichia coli. Briefly: Antibacterial activity against qnrA gene expressing Escherichia coli ATCC 25922 harboring ParC S80R mutant, ParC S80R mutant and pBK-QnrA1 by broth microdilution method.
In assay [9] the test system is Escherichia coli. In words: Antibacterial activity against Escherichia coli ATCC 25922 harboring GyrA S83L mutant by broth microdilution method.
The subject of assay [10] is Escherichia coli. Briefly: Antibacterial activity against Escherichia coli ATCC 25922 expressing qnrS gene and pBK-QnrS1 assessed as mutant prevention concentration.
Assay [11] concerns Escherichia coli. Briefly: Antibacterial activity against Escherichia coli ATCC 25922 harboring GyrA S83L mutant assessed as resistant colonies recovered one step below mutant prevention concentration. In outline:
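Resistant colonies recovered from Mueller-Hinton plates one concentration step below the MPC for each fluoroquinolone were retested for MIC. Mutants taken from plated concentrations closest to the MPC had the QRDRs of gyrA and parC analysed.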

The term MBC denotes the smallest concentration meeting the test's criterion for killing. One may read the MIC as the lowest concentration found to suppress growth. As to `CCn1cc(C(=O)O)c(=O)c2cc(F)c(N3CCNCC3)cc21` [NORFLOXACIN], the Ratio in [1] stood at 16. Further, the Activity in [2] and in assay [10] was 8 µg/mL throughout. The MBC stood at 16 µg/mL (≈ 50.1 µM) in assay [3]; 0.03 µg/mL (≈ 0.0939 µM) in assay [5]; 2 µg/mL (≈ 6.26 µM) in assay [6]; 1 µg/mL (≈ 3.13 µM) in [7]; 64 µg/mL (≈ 200 µM) in assay [8]; 0.5 µg/mL (≈ 1.57 µM) in assay [9]. The MIC in assay [3] is 8 µg/mL (≈ 25.1 µM); in assay [5] it was 0.03 µg/mL (≈ 0.0939 µM); in [6] it was 2 µg/mL (≈ 6.26 µM); in assay [7] it was 0.5 µg/mL (≈ 1.57 µM); in assay [8] it was 8 µg/mL (≈ 25.1 µM); in [9] it was 0.125 µg/mL (≈ 0.391 µM). The MIC in assay [11] is 2 µg/mL (≈ 6.26 µM). In addition, the Time in assay [4] amounted to 24 h.
